One may read the Ki as the dissociation constant of the complex between target and ligand, obtained from inhibition or displacement. Read a low Ki as higher affinity. As a reminder, the Kb is the equilibrium dissociation constant of an antagonist, usually derived from a functional assay.

The target in experiment [1] is T1, Pituitary adenylate cyclase-activating polypeptide type I receptor (Homo sapiens, UniProt P41586). Nature of the experiment: Displacement of [125I]PACAP27 from PAC1R expressed in HEK293f cells at 3 uM. The class given is cell-based.
Target sequence in this assay (P41586 21-468 limits assumed): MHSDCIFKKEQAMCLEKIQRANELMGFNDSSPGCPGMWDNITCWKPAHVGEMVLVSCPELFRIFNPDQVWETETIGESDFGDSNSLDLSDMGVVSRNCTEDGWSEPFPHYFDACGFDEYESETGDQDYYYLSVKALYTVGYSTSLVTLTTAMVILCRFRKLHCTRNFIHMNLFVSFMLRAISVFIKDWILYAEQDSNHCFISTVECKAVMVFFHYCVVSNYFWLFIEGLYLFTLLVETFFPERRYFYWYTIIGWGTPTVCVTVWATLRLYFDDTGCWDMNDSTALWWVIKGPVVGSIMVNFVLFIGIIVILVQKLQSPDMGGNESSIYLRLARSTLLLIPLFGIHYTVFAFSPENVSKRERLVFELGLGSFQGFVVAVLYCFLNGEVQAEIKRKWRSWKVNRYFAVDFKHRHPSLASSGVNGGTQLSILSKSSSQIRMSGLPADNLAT
For experiment [2], the target named is T1, Pituitary adenylate cyclase-activating polypeptide type I receptor. Nature of the experiment: Displacement of [125I]PACAP27 from PAC1R expressed in HEK293f cells. It counts as cell-based. The gist of the method: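 Membranes from HEK293f cells expressing PAC1R (5 lg protein) incubated with 0.2 nM ¹²⁵I-PACAP27 in 50 mM Tris–HCl pH 7.4, 5 mM MgCl₂, 20 min at 37 °C; nonspecific binding with 300 nM unlabeled PACAP38. Terminated by filtration through PEI-soaked GF/B filters, three ice-cold buffer washes, radioactivity counted; Ki reported.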
A general note: In a radioligand displacement assay an active substance lowers the binding of a labelled ligand.

Experiment [3] deals with T2, Pituitary adenylate cyclase-activating polypeptide type I receptor (Rattus norvegicus) (UniProt P32215).
T2 sequence (whole entry): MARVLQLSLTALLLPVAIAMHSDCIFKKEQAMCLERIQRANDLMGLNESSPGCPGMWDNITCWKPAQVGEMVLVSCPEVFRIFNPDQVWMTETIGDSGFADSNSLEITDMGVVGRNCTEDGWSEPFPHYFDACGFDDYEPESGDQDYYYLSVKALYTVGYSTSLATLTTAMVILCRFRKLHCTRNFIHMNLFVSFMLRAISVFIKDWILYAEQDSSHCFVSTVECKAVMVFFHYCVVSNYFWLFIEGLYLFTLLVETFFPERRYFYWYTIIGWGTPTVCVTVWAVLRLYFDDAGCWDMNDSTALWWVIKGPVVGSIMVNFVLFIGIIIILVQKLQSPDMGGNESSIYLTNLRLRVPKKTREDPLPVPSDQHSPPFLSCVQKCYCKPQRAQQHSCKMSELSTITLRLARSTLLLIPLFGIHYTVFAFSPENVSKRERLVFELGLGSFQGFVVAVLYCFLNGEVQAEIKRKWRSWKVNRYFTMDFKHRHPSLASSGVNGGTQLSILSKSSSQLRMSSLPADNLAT
In words: Antagonist activity at PAC1R in rat AR42J cells assessed as PACAP-induced calcium mobilization by FLIPR assay. The class given is functional, cell-based. As to conditions: AR-42J. Summed up:
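Cells loaded with Fluo-4AM for 2 h, preincubated with compounds 30 min at room temperature, then challenged with 2 nM PACAP-27; intracellular calcium changes monitored by FLIPR; Kb calculated.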
On the technique in general: Calcium flux is commonly read through the fluorescence of an indicator in the cells.

Each structure is given as a SMILES string. The source made the active and inactive calls. No cut-off for these calls is given here.

As to `COc1cc(/C=N/NC(=O)c2ccc(O)cc2)cc(OC)c1OCc1ccc(C(C)C)cc1`, the Activity in experiment [1] came out at 22%.

In the case of `COc1cc(/C=N/NC(=O)c2ccc(O)c(Cl)c2)cc(OC)c1OCc1ccc(C(F)(F)F)cc1`, the Ki in experiment [2] came to 140 nM.

In experiment [1], `CNC(=O)c1ccc(COc2ccc(/C=N/NC(=O)c3ccc(O)c(Cl)c3)cc2OC)cc1` returned an Activity of 36%.

In experiment [2], `O=C(N/N=C/c1cccc(OCc2cccc(C(F)(F)F)c2)c1)c1ccc(O)c(Cl)c1` came in with a Ki of 554 nM.

For the compound `COc1cc(/C=N/NC(=O)c2ccc(O)c(Cl)c2)ccc1OCc1ccc(NC(C)=O)cc1`, the Activity in experiment [1] came out at 34%.

On to `COc1cc(/C=N/NC(=O)c2ccc(O)c(Cl)c2)cc(OCc2cccc(C(F)(F)F)c2)c1OC`, for which the result in experiment [2] was inactive.

`O=C(N/N=C/c1ccc(COc2ccccc2)cc1)c1ccc(O)c(Cl)c1` displayed an Activity in experiment [1] of 41%.

Take `COc1cc(-c2nnc(-c3ccc(O)c(Cl)c3)s2)cc(OC)c1OCc1ccc(C(C)C)cc1`: the result in experiment [2] was inactive.

In the case of `COc1cc(C(=O)N/N=C/c2cc(OC)c(OCc3ccc(C(C)C)cc3)c(OC)c2)ccc1O`, the Activity in experiment [1] came to 44%.

With `COc1cc(-c2nnc(-c3ccc(O)c(Cl)c3)o2)cc(OC)c1OCc1ccc(C(C)C)cc1`, in experiment [2], the result was inactive.

With `CC(=O)Nc1ccc(COc2ccc(/C=N/NC(=O)c3ccc(O)c(Cl)c3)cc2)cc1`, the outcome in experiment [2] was inactive.

In turn, `O=C(N/N=C/c1cccc(COc2cccc(C(F)(F)F)c2)c1)c1ccc(O)c(Cl)c1` had a Ki in experiment [2] of 274 nM.

In experiment [2], `COc1cc(/C=N/NC(=O)c2ccc(O)c(Cl)c2)ccc1OCc1cccc(C(F)(F)F)c1` registered a Ki of 404 nM.

Take `COc1cc(/C=N/NC(=O)c2ccc(O)c(Cl)c2)cc(OC)c1OCc1ccc(C(C)C)cc1`: the affinity in experiment [2], expressed as Ki, was 56 nM. The Kb in experiment [3] turned out to be 200 nM.

For the compound `COc1cc(/C=N/NC(=O)c2ccc(O)c(Cl)c2)cc(OCc2c(C)c(C)cc(C)c2C)c1OC`, in experiment [2], the Ki came out at 167 nM.

`O=C(N/N=C/c1cccc2c1ccn2Cc1ccccc1)c1ccc(O)c(Cl)c1` showed an Activity in experiment [1] of 55%.

For the compound `COc1cc(/C=N/NC(=O)c2cccc(Cl)c2)cc(OC)c1OCc1ccc(C(C)C)cc1`, the outcome in experiment [2] was inactive.

For `O=C(N/N=C/c1ccc(OCc2cccc(C(F)(F)F)c2)cc1)c1ccc(O)c(Cl)c1`, the Ki in experiment [2] amounted to 537 nM. In other words, the sub-micromolar range.

Regarding `COc1cc(/C=N/NC(=O)c2ccc3[nH]ncc3c2)cc(OC)c1OCc1ccc(C(C)C)cc1`, the outcome in experiment [2] was inactive.

For `COc1cc(CNNC(=O)c2ccc(O)c(Cl)c2)cc(OC)c1OCc1ccc(C(C)C)cc1`, the Activity in experiment [1] was found to be 46%.

On to `COc1cc(/C=N/NC(=O)c2ccc(O)c(Cl)c2)ccc1OCc1ccc(C(C)C)cc1`, for which the result in experiment [2] was inactive.

The compound `O=C(N/N=C/c1cccc(COc2ccc(C(F)(F)F)cc2)c1)c1ccc(O)c(Cl)c1` showed a Ki in experiment [2] of 241 nM.

Turning to `COc1cc(/C=N/NC(=O)c2ccc(O)c(Cl)c2)cc(OC)c1OCc1ccc(NC(C)=O)cc1`, the Activity in experiment [1] turned out to be 43%.

The compound `O=C(N/N=C/c1cccc2c1ccn2Cc1ccc(OCc2ccccc2)cc1)c1ccc(O)c(Cl)c1` showed an Activity in experiment [1] of 51%.

Turning to `COc1cc(/C=N/NC(=O)c2ccc(O)c(Cl)c2)cc(OCc2ccc(C(C)C)cc2)c1OC`, the affinity in experiment [2] corresponds to a Ki of 152 nM.

As for `COc1cc(C(=O)NNC(=O)c2ccc(O)c(Cl)c2)cc(OC)c1OCc1ccc(C(C)C)cc1`, the Activity in experiment [1] was 40%.

Regarding `O=C(N/N=C/c1ccc(OCc2ccccc2)cc1)c1ccc(O)c(Cl)c1`, the Ki in experiment [2] is 522 nM.

In experiment [2], `COc1cc(/C=N/NC(=O)c2ccc(O)c(Cl)c2)cc(OC)c1OCc1cccc(C(F)(F)F)c1` registered an inhibition constant Ki of 204 nM.

In experiment [1], `COc1cc(/C=N/NC(=O)c2ccc(O)c(Cl)c2)ccc1OCc1ccc(C(F)(F)F)cc1` showed an Activity of 50%.

The compound `O=C(N/N=C/c1cccc2c1ccn2Cc1cccc(C(F)(F)F)c1)c1ccc(O)c(Cl)c1` had a Ki in experiment [2] of 85 nM. This counts as double-digit nanomolar.

`COc1cc(/C=N/NC(=O)c2ccc(O)c(Cl)c2)cc(OC)c1OCc1ccccc1` returned a Ki in experiment [2] of 185 nM.

`O=C(N/N=C/c1ccc(OCc2ccc(C(F)(F)F)cc2)cc1)c1ccc(O)c(Cl)c1` returned an Activity in experiment [1] of 43%.

(Values after ChEMBL document CHEMBL1143199, “Discovery and SAR of hydrazide antagonists of the pituitary adenylate cyclase-activating polypeptide (PACAP) receptor type 1 (PAC1-R)” (Bioorg Med Chem Lett, 2008).)
